Drawing on ChEMBL document CHEMBL1138069, “Synthesis and SAR of 1,3-disubstituted cyclohexylmethyl urea and amide derivatives as non-peptidic motilin receptor antagonists” (Bioorg Med Chem Lett, 2006), this text covers inhibition, IC50 and Activity for 25 compounds.

The target of assay [1] is Motilin receptor (Oryctolagus cuniculus) (UniProt A5A4K8). In words: Inhibition of [125]I-motilin binding to rabbit motilin receptor at 1 uM.
Assay [2] addresses T1, Motilin receptor (Oryctolagus cuniculus, UniProt A5A4K8). In words: Inhibition of [125]I-motilin binding to rabbit motilin receptor.
Assay [3] addresses T1, Motilin receptor. Nature of the assay: Inhibition of [125]I-motilin binding to rabbit motilin receptor. The procedure, abridged: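 Rabbit colon membranes, homogenized in Tris–HCl pH 7.5 and centrifuged, with the pellet stored frozen. Bound tracer was separated by centrifugation. Nonspecific binding was taken with unlabeled porcine motilin. IC50 values are means of at least two separate determinations.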

In assay [4] the target is Motilin receptor (Oryctolagus cuniculus) (UniProt A5A4K8). Nature of the assay: Agonist activity at rabbit duodenum motilin receptor by tissue contractility assay at 10 uM. Format: functional.
In assay [5] the target is T2, Motilin receptor (Homo sapiens, UniProt O43193). Nature of the assay: Activity at human motilin receptor transfected in HEK293 cells assessed as inhibition of motilin-induced intracellular calcium mobilization. The format is functional, cell-based. (In general: Calcium flux is commonly read through the fluorescence of an indicator in the cells.)
T2 sequence (O43193 whole entry): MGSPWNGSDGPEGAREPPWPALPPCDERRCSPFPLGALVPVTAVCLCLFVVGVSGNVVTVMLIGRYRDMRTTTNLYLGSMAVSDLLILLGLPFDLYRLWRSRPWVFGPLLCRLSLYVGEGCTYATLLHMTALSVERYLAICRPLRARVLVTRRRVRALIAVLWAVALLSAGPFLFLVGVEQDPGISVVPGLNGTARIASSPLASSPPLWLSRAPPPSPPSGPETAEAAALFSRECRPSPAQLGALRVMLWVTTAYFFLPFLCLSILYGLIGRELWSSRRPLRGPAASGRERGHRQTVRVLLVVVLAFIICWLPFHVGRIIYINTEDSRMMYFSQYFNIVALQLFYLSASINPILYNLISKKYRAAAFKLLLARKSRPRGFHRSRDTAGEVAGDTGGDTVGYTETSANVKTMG
Assay [6] concerns the target T2, Motilin receptor. Nature of the assay: Agonist activity at human motilin receptor transfected in HEK293 cells assessed as inhibition of motilin-induced intracellular calcium mobilization at 30 uM. Format: functional, cell-based.
The target of assay [7] is T1, Motilin receptor. Nature of the assay: Activity at rabbit duodenum motilin receptor by tissue contractility assay. Format: functional.

Activity calls are given as the source filed them. No cut-off for these calls is given here.

T1 sequence (A5A4K8 whole entry): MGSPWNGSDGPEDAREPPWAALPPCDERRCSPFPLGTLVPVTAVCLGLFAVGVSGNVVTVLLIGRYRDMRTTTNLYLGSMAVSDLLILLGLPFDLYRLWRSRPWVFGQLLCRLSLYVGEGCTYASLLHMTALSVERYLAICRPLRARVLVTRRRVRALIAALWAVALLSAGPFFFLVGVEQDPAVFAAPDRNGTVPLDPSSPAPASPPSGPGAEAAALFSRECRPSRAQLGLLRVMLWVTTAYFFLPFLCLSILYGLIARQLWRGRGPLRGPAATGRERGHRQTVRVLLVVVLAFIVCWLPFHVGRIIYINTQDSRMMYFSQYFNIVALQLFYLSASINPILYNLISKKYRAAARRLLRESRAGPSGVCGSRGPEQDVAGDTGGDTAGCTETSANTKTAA
Chain of Motilin receptor (Oryctolagus cuniculus) (A5A4K8 as listed by the source): as the sequence (A5A4K8 whole entry) above

For orientation: inhibition means the change of the read-out against control, counted positive when it falls. For `O=C(Nc1ccccc1)N(c1cccc(OCCN2CCOCC2)c1)C1CCC(CN(Cc2cccc(Cl)c2)C(=O)C(Cl)(Cl)Cl)C1` (stereo unspecified), the inhibition in assay [1] came to 4%.

In general, IC50 refers to the point on the concentration scale where inhibition reaches its midpoint. For `CC(C)(C)C(=O)N(Cc1ccccc1)C1CCCC(CN(C(=O)Nc2ccccc2)c2cccc(OCCN3CCCC3)c2)C1` (racemic), on Motilin receptor [2], the 50% inhibitory concentration (IC50) was 21 nM. `O=C(Nc1ccccc1)N(CC1CCCC(N(Cc2cccc(C(F)(F)F)c2)C(=O)C(Cl)(Cl)Cl)C1)c1cccc(OCCN2CCOCC2)c1` (racemic): the inhibition in assay [1] amounted to 58%. In assay [1], `O=C(Nc1ccccc1)N(CC1CCCC(NCc2cccc(Cl)c2)C1)c1cccc(OCCN2CCOCC2)c1` (racemic) came in with an inhibition of 28%. Regarding `COc1cccc(C(=O)N(Cc2cccc(Cl)c2)C2CCCC(CN(C(=O)Nc3ccccc3)c3cccc(OCCN4CCOCC4)c3)C2)c1` (racemic), the 50% inhibitory concentration (IC50) on Motilin receptor [3] turned out to be 650 nM. Still for that read-out and setting: the figure for `O=C(Nc1ccccc1)N(CC1CCCC(N(Cc2ccccc2)C(=O)CCc2ccccc2)C1)c1cccc(OCCN2CCOCC2)c1` (stereo unspecified) is 730 nM. As to `O=C(c1ccc(F)cc1)N(CC1CCCC(N(Cc2cccc([N+](=O)[O-])c2)C(=O)C(Cl)(Cl)Cl)C1)c1cccc(OCCN2CCCC2)c1` (stereo unspecified), the result (in assay [4]; on Motilin receptor [6]) was inactive. Besides, the IC50 at Motilin receptor [3] came out at 14 nM; at Motilin receptor [5], 52 nM. The compound `O=C(Nc1ccccc1)N(CC1CCCC(N(Cc2ccccc2)C(=O)c2ccco2)C1)c1cccc(OCCN2CCOCC2)c1` (racemic) had an IC50 at Motilin receptor [3] of 656 nM. Still for that read-out and setting: the same measure for `O=C(Nc1ccccc1)N(CC1=C[C@@](Cc2ccccc2)(NC(=O)C(Cl)(Cl)Cl)CC1)c1cccc(OCCN2CCOCC2)c1`: 20 nM. Regarding `O=C(c1ccc(F)cc1)N(CC1CCCC(N(Cc2ccccc2)C(=O)C(Cl)(Cl)Cl)C1)c1cccc(OCCN2CCCC2)c1` (racemic), the result (in assay [4]; on Motilin receptor [6]) was inactive. Besides, the half-inhibitory concentration (IC50) on Motilin receptor [3] was 58 nM; against Motilin receptor [7], 27 nM. With `CC(C)(C)C(=O)N(Cc1ccccc1)[C@H]1CCC[C@@H](CN(C(=O)c2ccc(F)cc2)c2cccc(OCCN3CCCC3)c2)C1`, the outcome (in assay [4]; at Motilin receptor [6]) was inactive. Besides, the 50% inhibitory concentration (IC50) on Motilin receptor [5] turned out to be 2480 nM. For `O=C(c1ccc(F)cc1)N(CC1CCCC(N(Cc2cccc(Cl)c2)C(=O)C(Cl)(Cl)Cl)C1)c1cccc(OCCN2CCCCC2)c1` (racemic), the result (in assay [4]; on Motilin receptor [6]) was inactive. Further, the results for the IC50 at Motilin receptor [3], at Motilin receptor [5] and at Motilin receptor [7] were 63 nM, 228 nM and 21 nM, respectively. Turning to `CC(C)(C)C(=O)N(Cc1ccccc1)C1CCCC(CN(C(=O)c2ccc(F)cc2)c2cccc(OCCN3CCOCC3)c2)C1` (racemic), the outcome (in assay [4]; on Motilin receptor [6]) was inactive. For the same compound, the IC50 on Motilin receptor [3] was 772 nM. The compound `CC(C)(C)C(=O)N(Cc1ccccc1)C1CCCC(CN(C(=O)Nc2ccccc2)c2cccc(OCCN3CCOCC3)c2)C1` (racemic) had an inhibition in assay [1] of 50%. At Motilin receptor [3], `O=C(Nc1ccccc1)N(CC1=C[C@@](Cc2cccc(Cl)c2)(NC(=O)C(Cl)(Cl)Cl)CC1)c1cccc(OCCN2CCOCC2)c1` gave an IC50 of 10 nM. For the compound `CC(C)(C)C(=O)N(Cc1ccccc1)C1CCCC(CN(C(=O)c2ccc(F)cc2)c2cccc(OCCN3CCCC3)c2)C1` (racemic), the outcome (in assay [4]; at Motilin receptor [6]) was inactive. For the same compound, the IC50 at Motilin receptor [5] turned out to be 990 nM. At Motilin receptor [3], `O=C(Nc1ccccc1)N(CC1CCCC(N(Cc2ccccc2)C(=O)C(Cl)(Cl)Cl)C1)c1cccc(OCCN2CCOCC2)c1` (racemic) returned an IC50 of 957 nM. `CC(C)(C)C(=O)N(Cc1ccccc1)[C@@H]1CCC[C@H](CN(C(=O)c2ccc(F)cc2)c2cccc(OCCN3CCCC3)c2)C1`: the outcome (in assay [4]; on Motilin receptor [6]) was inactive. Moreover, the IC50 at Motilin receptor [5] turned out to be 338 nM. As for `COc1cccc(C(=O)NC2CCCC(CN(C(=O)Nc3ccccc3)c3cccc(OCCN4CCOCC4)c3)C2)c1` (racemic), the inhibition in assay [1] turned out to be 26%. As for `O=C(c1ccc(F)cc1)N(CC1CCCC(N(Cc2cccc(Cl)c2)C(=O)C(Cl)(Cl)Cl)C1)c1cccc(OCCN2CCCC2)c1` (racemic), the result (in assay [4]; on Motilin receptor [6]) was inactive. Further, the values for the IC50 at Motilin receptor [3] and at Motilin receptor [5] were 58 nM and 267 nM, respectively.

Regarding `COc1cccc(C(=O)N(Cc2cccc(Cl)c2)C2CCC(CN(C(=O)Nc3ccccc3)c3cccc(OCCN4CCOCC4)c3)CC2)c1` (racemic), in assay [1], the inhibition came out at 6%. Same read-out and setting: the figure for `O=C(Nc1ccccc1)N(CC1CCCC(N(Cc2ccccc2)C(=O)c2ccc(-c3ccccc3)cc2)C1)c1cccc(OCCN2CCOCC2)c1` (racemic) is 3%; for `O=C(Nc1ccccc1)N(CC1CCCC(N(Cc2cccc(Cl)c2)C(=O)C(Cl)(Cl)Cl)C1)c1cccc(OCCN2CCOCC2)c1` (racemic) it is 23%.

On Motilin receptor [3], `O=C(Nc1ccccc1)N(CC1CCCC(N(Cc2cccc([N+](=O)[O-])c2)C(=O)C(Cl)(Cl)Cl)C1)c1cccc(OCCN2CCOCC2)c1` (racemic) returned an IC50 of 35 nM. On the same count and under the same terms, the same measure for `O=C(Nc1ccccc1)N(CC1CCCC(N(Cc2ccccc2)C(=O)c2cccc([N+](=O)[O-])c2)C1)c1cccc(OCCN2CCOCC2)c1` (racemic): 1160 nM.
